What all share (assay type): functional
In test [1] the test system is Mus musculus. Nature of the test: Survival of Plasmodium berghei GFP infected mice (Mus musculus) at 30 mg/kg, subcutaneous after single dose. An outline of the steps:
(§1)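 Single subcutaneous dose given on day 1 after infection; vehicle Tween 80 (70%)/ethanol (30%), then 10× dilution with water. Three animals per dimer group. Read-out is average survival in days after infection. Mice alive at day 30 were sacrificed, and if no parasites were detected they were counted cured. Parasitemia was measured by flow cytometry.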

For test [2], the system named is Mus musculus. Nature of the test: Survival of Plasmodium berghei GFP infected mice (Mus musculus) at 10 mg/kg, subcutaneous after single dose. The essentials: as §1
Test [3] relates to Mus musculus. Nature of the test: Survival of Plasmodium berghei GFP infected mice (Mus musculus) at 3 mg/kg, subcutaneous after single dose. An outline of the steps:
as §1

The test system of test [4] is Mus musculus. Nature of the test: Survival of Plasmodium berghei GFP infected mice (Mus musculus) at 30 mg/kg, peroral after three doses. The conditions noted are these: route oral. An outline of the steps: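 Three consecutive daily oral doses starting day 1 after infection; vehicle Tween 80 (70%)/ethanol (30%), then 10× dilution with water. Three animals per dimer group. Read-out is average survival in days after infection. Survivors at day 30 were sacrificed, and if no parasites were detected they were counted cured. Parasitemia was measured by flow cytometry.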

On to `C[C@H]1[C@@H](CC(C[C@H]2O[C@H]3O[C@@]4(C)CC[C@H]5[C@H](C)CC[C@@H]([C@H]2C)[C@@]35OO4)C(=O)NCc2ccccc2)O[C@@H]2O[C@@]3(C)CC[C@H]4[C@H](C)CC[C@@H]1[C@@]24OO3` (some centres not stated), for which the Survival with Mus musculus [1] is greater than 30 days; with Mus musculus [2], 15 days; with Mus musculus [3] it was 12.3 days; in the test on Mus musculus [4] it was 12.7 days.
For `C[C@H]1[C@@H](CC(C[C@H]2O[C@H]3O[C@@]4(C)CC[C@H]5[C@H](C)CC[C@@H]([C@H]2C)[C@@]35OO4)C(=O)NC(C)(C)C)O[C@@H]2O[C@@]3(C)CC[C@H]4[C@H](C)CC[C@@H]1[C@@]24OO3` (some centres not stated) the same measures were greater than 30 days, 25.3 days, 14 days and 14.7 days.
Consider `C[C@H]1[C@@H](CC(CNc2ccccc2)C[C@H]2O[C@@H]3O[C@@]4(C)CC[C@H]5[C@H](C)CC[C@@H]([C@H]2C)[C@@]35OO4)O[C@@H]2O[C@@]3(C)CC[C@H]4[C@H](C)CC[C@@H]1[C@@]24OO3` (some centres not stated), for which the figures for the Survival with Mus musculus [1], with Mus musculus [2] and in the test with Mus musculus [3] were greater than 30 days, 12.3 days and 8 days, respectively.
For `C[C@H]1[C@@H](CC(C[C@H]2O[C@H]3O[C@@]4(C)CC[C@H]5[C@H](C)CC[C@@H]([C@H]2C)[C@@]35OO4)C(=O)NNC(=O)c2ccncc2)O[C@@H]2O[C@@]3(C)CC[C@H]4[C@H](C)CC[C@@H]1[C@@]24OO3` (some centres not stated), the Survival with Mus musculus [1] was greater than 30 days; in the test with Mus musculus [2] it was 10 days; with Mus musculus [3], 9 days; in the test on Mus musculus [4] it was 7 days.
Turning to `C[C@H]1[C@@H](CC(O)(COCc2ccncc2)C[C@H]2O[C@@H]3O[C@@]4(C)CC[C@H]5[C@H](C)CC[C@@H]([C@H]2C)[C@@]35OO4)O[C@@H]2O[C@@]3(C)CC[C@H]4[C@H](C)CC[C@@H]1[C@@]24OO3` (some centres not stated), the Survival is 15 days in the test with Mus musculus [1], 13.3 days in the test with Mus musculus [2], 9.7 days in the test on Mus musculus [3] and greater than 30 days in the test on Mus musculus [4].
As for `Cc1ccc(COCC(C[C@H]2O[C@@H]3O[C@@]4(C)CC[C@H]5[C@H](C)CC[C@@H]([C@H]2C)[C@@]35OO4)C[C@H]2O[C@@H]3O[C@@]4(C)CC[C@H]5[C@H](C)CC[C@@H]([C@H]2C)[C@@]35OO4)cc1` (some centres not stated), the Survival in the test on Mus musculus [1] is 27 days; in the test on Mus musculus [2] it was 10 days; with Mus musculus [3], 8 days; in the test on Mus musculus [4], greater than 30 days.
Regarding `C[C@H]1[C@H](OC(=O)CCC(=O)O)O[C@@H]2O[C@@]3(C)CC[C@H]4[C@H](C)CC[C@@H]1[C@@]24OO3` [ARTESUNATE], the Survival is 9.1 days in the test on Mus musculus [1], 8.6 days in the test on Mus musculus [2], 7.3 days with Mus musculus [3] and 7.5 days with Mus musculus [4].

The record behind these values is ChEMBL document CHEMBL1139862, “Malaria-infected mice are cured by a single dose of novel artemisinin derivatives” (2007).
